Test results from ChEMBL document CHEMBL4007469, “Design and synthesis of dalbergin analogues and evaluation of anti-osteoporotic activity” (Bioorg Med Chem Lett, 2017).
Active and inactive are the calls of the source. The rule behind the calls is not given here.

Legend:
Mus musculus [1] = experiment: Anti-osteoporotic activity in ovariectomized postmenopausal Balb/c mouse model assessed as femur bone breaking strength by measuring stiffness at 1 mg/kg, po qd via gavage for 6 weeks by micro CT-scan analysis (reference value: 34.3 +/- 1.84 N/mm); format: functional
Method in brief: (§1)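 Female Balb/c mice, 8 weeks old, ovariectomized, 6 weeks osteopenia development, then 1.0 mg/kg/day or gum acacia vehicle by oral gavage once daily for 6 weeks (sham, OVx and treated groups). Bones collected after sacrifice for micro-CT of trabecular microarchitecture (BV/TV, Tb.N, Tb.Th, Tb.Sp, SMI) and biomechanical testing of femur and vertebrae (energy, stiffness); mean ± SE versus OVx.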

Mus musculus [2] = experiment: In vivo induction of osteogenesis in Balb/c mouse assessed as bone formation at 5 mg/kg/day, sc over calvarial surface for 5 consecutive days by hematoxylin and eosin staining based fluorescence microscopic method; format: functional, organism-based
Method in brief: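 Three-week-old Balb/c mice (3 per group) injected subcutaneously over the calvarial surface daily for 5 consecutive days at 0.1, 0.5, 1 and 5 mg/kg/day. Calvaria fixed in 4% formaldehyde, paraffin-embedded, H&E-stained; tetracycline and calcein (20 mg/kg each, ip) given for MAR/BFR histomorphometry; calvarial mRNA by RT-PCR. Mean ± SE, three independent experiments, versus untreated.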

Mus musculus [3] = experiment: Decrease in osteocalcin level in serum of ovariectomized postmenopausal Balb/c mouse model at 1 mg/kg, po qd via gavage for 6 weeks by ELISA; format: functional, organism-based
Method in brief: (§2)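 Eight-week-old female Balb/c mice, ovariectomized and left 6 weeks for osteopenia to develop; groups sham+vehicle, OVx+vehicle, OVx+1.0 mg/kg/day, dosed once daily by oral gavage for 6 weeks in gum acacia/distilled water vehicle. Mice kept at 21°C, 12 h light/dark, chow and water ad libitum. Femoral bone mRNA or serum measured after sacrifice; mean ± SE versus OVx group.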

Mus musculus [4] = experiment: Anti-osteoporotic activity in ovariectomized postmenopausal Balb/c mouse model assessed as decrease in RANK mRNA expression at 1 mg/kg, po qd via gavage for 6 weeks by RT-PCR method; format: functional, organism-based; method in brief: as §2
Mus musculus [5] = experiment: Anti-osteoporotic activity in ovariectomized postmenopausal Balb/c mouse model assessed as induction of femur bone marrow cell differentiation by measuring increase in ALP activity at 1 mg/kg, po qd via gavage for 6 weeks relative to control; format: functional
Method in brief: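 Ovariectomized 8-week-old female Balb/c mice given 1.0 mg/kg/day orally by gavage for 6 weeks; bone marrow cells then cultured ex vivo. ALP activity read at 405 nm; mineralized nodules stained with Alizarin Red at day 21 of culture. Mean ± SE versus OVx group.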

Mus musculus [6] = experiment: Anti-osteoporotic activity in ovariectomized postmenopausal Balb/c mouse model assessed as increase in Osx gene expression in femur bone at 1 mg/kg, po qd via gavage for 6 weeks by RT-PCR method; format: functional, organism-based; method in brief: as §2
Mus musculus [7] = experiment: Anti-osteoporotic activity in ovariectomized postmenopausal Balb/c mouse model assessed as vertebrae compressive strength by measuring stiffness at 1 mg/kg, po qd via gavage for 6 weeks by micro CT-scan analysis (reference value: 345.7 +/- 5.08 N/mm); format: functional; method in brief: as §1
Mus musculus [8] = experiment: Anti-osteoporotic activity in ovariectomized postmenopausal Balb/c mouse model assessed as improvement in micro-artchitectural parameter in tibia by measuring trabecular separation at 1 mg/kg, po qd via gavage for 6 weeks by micro CT-scan analysis (reference value: 0.387 +/- 0.038 millimeter); format: functional; method in brief: as §1
Mus musculus [9] = experiment: Anti-osteoporotic activity in ovariectomized postmenopausal Balb/c mouse model assessed as improvement in micro-artchitectural parameter in tibia by measuring structural model index at 1 mg/kg, po qd via gavage for 6 weeks by micro CT-scan analysis (reference value: 2.32 +/- 0.08); format: functional; method in brief: as §1
Mus musculus [10] = experiment: Osteogenic activity in Balb/c mouse drill-hole fracture model assessed as trabecular number at 1 mg/kg, po qd via gavage for 21 days by micro-CT method (reference value: 2.194 +/- 0.265 /millimeter)
Mus musculus [11] = experiment: Osteogenic activity in Balb/c mouse drill-hole fracture model assessed as increase in BMP2 mRNA level at 1 mg/kg, po qd via gavage for 21 days by RT-PCR method
Mus musculus [12] = experiment: Osteogenic activity in Balb/c mouse drill-hole fracture model assessed as increase in Runx2 mRNA level at 1 mg/kg, po qd via gavage for 21 days by RT-PCR method
[13] = Induction of osteoblast differentiation in mouse calvarial cells assessed as increase in RunX2 mRNA expression at 1 pM after 24 hrs by qRT-PCR method relative to control; format: functional, Calvarial cell
Method in brief: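 Mouse calvarial osteoblasts exposed to 1 pM for 24 h; BMP2, RunX2 and COL1 mRNA by quantitative PCR with GAPDH as internal control. Mean ± SE of three independent experiments versus untreated cells.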

Mus musculus [14] = experiment: Anti-osteoporotic activity in ovariectomized postmenopausal Balb/c mouse model assessed as increase in RunX2 gene expression in femur bone at 1 mg/kg, po qd via gavage for 6 weeks by RT-PCR method; format: functional, organism-based; method in brief: as §2
Mus musculus [15] = experiment: Anti-osteoporotic activity in ovariectomized postmenopausal Balb/c mouse model assessed as improvement in micro-artchitectural parameter in tibia by measuring trabecular number at 1 mg/kg, po qd via gavage for 6 weeks by micro CT-scan analysis (reference value: 1.49 +/- 0.25 /millimeter); format: functional; method in brief: as §1

Compound: COc1cc2oc(=O)cc(-c3ccccc3)c2cc1OCCCCCN1CCN(C)CC1
- Activity (Mus musculus [1]): 53.55 N/mm
- Activity (Mus musculus [2]): inactive
- Activity (Mus musculus [3]): Active
- Activity (Mus musculus [4]): Active
- fold change (FC) (Mus musculus [5]): 2
- Activity (Mus musculus [6]): Active
- Activity (Mus musculus [7]): 381.35 N/mm
- Activity (Mus musculus [8]): 0.294 mm
- Activity_index (Mus musculus [9]): 1.84
- Activity (Mus musculus [10]): 3.442 /millimeter
- Activity (Mus musculus [11]): Active
- Activity (Mus musculus [12]): Active
- fold change (FC) [13]: 2
- Activity (Mus musculus [14]): Active
- Activity (Mus musculus [15]): 2.7 /millimeter
